This is a sample that favours compounds with a hit; in the whole collection about 1.5% have one here.
EBI2 block = blocks human EBI2 receptor beta-arrestin signaling. EBI2 beta-arrestin recruitment, luminescence, 7a,25-OHC stimulated. P32249. inhibition, % at 5 µM. AID 651636. 0.81% of 360,000 active; in the data active = inhibition above about 38%;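 note: enzyme fragment complementation signal reports receptor beta-arrestin coupling in cells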
CCR6 antag = blocks CCL20-driven beta-arrestin recruitment at human CCR6. inhibition, % at 20 µM. AID 493098. CHO-K1 CCR6 PathHunter beta-arrestin, luminescence, CCL20-stimulated. 0.49% of 340,000 active;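 active = compounds whose inhibition of the agonist-driven luminescence signal at 20 µM reaches about 50%, limit read from the data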;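 note: cells stimulated with CCL20 at 14 nM final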
APJ antag = APJ receptor antagonism. CHO-K1 APJ beta-arrestin complementation, luminescence. inhibition, % at 20 µM. P35414. 0.32% of 330,000 active;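 active = inhibition above about 40% at 20 µM, limit read from the data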;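 note: cells challenged with 10 nM apelin-13 agonist together with compound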
Target sequence (P35414 whole entry, looked up): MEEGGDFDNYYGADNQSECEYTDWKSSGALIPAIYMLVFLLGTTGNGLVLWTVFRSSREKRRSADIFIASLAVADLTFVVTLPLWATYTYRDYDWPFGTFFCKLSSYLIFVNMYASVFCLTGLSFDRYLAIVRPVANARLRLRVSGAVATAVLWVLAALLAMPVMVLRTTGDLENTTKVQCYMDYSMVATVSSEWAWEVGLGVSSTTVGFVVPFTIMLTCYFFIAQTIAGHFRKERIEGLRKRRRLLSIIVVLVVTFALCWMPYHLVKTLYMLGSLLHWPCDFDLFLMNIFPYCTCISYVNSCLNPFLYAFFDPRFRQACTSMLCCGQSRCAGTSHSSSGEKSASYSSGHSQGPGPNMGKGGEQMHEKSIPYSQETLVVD
APJ ag = activates the human apelin receptor APJ; P35414; CHO-K1 APJ PathHunter beta-arrestin, luminescence; 0% DMSO wells, 100% apelin; activation, % at 20 µM; 0.11% of 330,000 active; AID 2520;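 active = activation more than six SD over the plate average, tested at 20 µM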
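Material: CHO-K1 APJ beta-arrestin complementation cell line; Input: cell density 1000 per well; Incubation: compound stimulation 90 min at 25 °C, detection 60 min; Signal: luminescence from split beta-galactosidase complementation, Galacton Star/Emerald II substrate; Controls: DMSO-only wells as negative, 10 nM Apelin-13 as positive control.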
CXCR6 block = inhibitors of human CXCR6 receptor; inhibition, % at 20 µM; O00574; CHO-K1 PathHunter CXCR6 beta-arrestin, luminescence; 0.36% of 360,000 active; in the data active = inhibition above about 34%, passing the limit was not always enough;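 note: antagonist mode with CXCL16 agonist at 10 nM final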
APJ ag confirm = confirmation of human APJ apelin receptor agonists | shares compounds with APJ ag | CHO-K1 APJ PathHunter beta-arrestin, luminescence | activation, % at 20 µM | 10% of 310 active;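 active = activation above 40%, taking the highest of four retests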
APJ antag conf = confirmation of human APJ apelin receptor antagonists; AID 2766; shares compounds with APJ antag; inhibition, % at 20 µM; 66% of 950 active; APJ beta-arrestin recruitment, luminescence, antagonist mode; in the data active = inhibition above about 50%
CXCR6 confirm = confirmation of human CXCR6 receptor antagonists; 65% of 700 active; CHO-K1 CXCR6 PathHunter beta-arrestin, luminescence; inhibition, % at 20 µM; AID 602409; shares compounds with CXCR6 block;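 active = mean inhibition over four retests above 40%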;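 note: receptor stimulated with 10 nM CXCL16 agonist; beta-galactosidase fragment complementation upon beta-arrestin recruitment to receptor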
Large screens that a line does not name were inactive (follow-up assays come after a bar, where shown).

O=C(NNC(=S)Nc1ccccc1)Nc1ccccc1	CCR6 antag 54, APJ antag 43, CXCR6 block 71 | APJ antag conf inactive | CXCR6 confirm inactive
COC(=O)c1cnc(Nc2nc(C(N)Cc3ccccc3)cs2)nc1C(F)(F)F (configuration not stated)	none (no result: CCR6 antag, APJ antag, APJ ag)
CCOc1cc(/C=N/NC(=O)c2ccc(NC(=O)C3CC3)cc2)ccc1O	none
O=C(CNc1ccc(Br)cc1)c1ccccc1	CCR6 antag 80.7, APJ antag 94.3, CXCR6 block 45.4 | APJ antag conf 104.0
COc1ccc(Cn2c(=O)c3[nH]cnc3n(-c3ccccc3C)c2=O)cc1	none
Nc1[nH]n2c(=O)cc(-c3ccccc3)nc2c1N=Nc1ccc(S(N)(=O)=O)cc1	CCR6 antag 51, APJ antag 42 | APJ antag conf 65
Cc1cccc2c1N(CCCOc1ccccc1)C(=O)C2=O	APJ antag 44 | APJ antag conf 76
Cc1ccc(/C=N/NC(=O)c2nnn(-c3nonc3N)c2C(C)C)s1	none
COc1cc(/C=C2/N=C(C3CCCCC3)OC2=O)cc(OC)c1OC	APJ antag 41.7 | APJ antag conf inactive
CCCc1nc(SCC(=O)NNC(=O)C2CCCCC2)c2ccccc2n1	none
COc1ccc(C(=O)CC(=O)C(=O)Nc2cccc(F)c2)cc1	none
C/C(=N\NC(=O)CCC(=O)Nc1ccc(C)c(C)c1)C1CC1	none
CCOc1cc(/C=C2/SC(=S)N(CC3CCCO3)C2=O)ccc1O (configuration not stated)	CCR6 antag 67, APJ antag 48, CXCR6 block 51 | APJ antag conf 101
COc1cc(NS(=O)(=O)c2ccc(N/C=C(\C#N)c3nc4cc(Cl)ccc4o3)cc2)nc(OC)n1	APJ antag 40.9 | APJ antag conf inactive
Cc1cc(C)c(C)c(S(=O)(=O)N2CCN(CC(=O)Nc3sccc3C#N)CC2)c1C	none
O=C(NNC(=O)C12CC3CC(CC(C3)C1)C2)c1ccccn1	CCR6 antag 92, APJ antag 49, CXCR6 block 71 | APJ antag conf 69 | CXCR6 confirm 79
COc1ccc(-c2ncncc2-c2ccc(OC)c(OC)c2)c(O)c1	none
Cc1ccc(Nc2cc(C)nn2-c2nc(C)cc(=O)[nH]2)cc1	EBI2 block 90.0, CCR6 antag 82.4, APJ antag 86.6, CXCR6 block 64.2 | APJ antag conf 108.3
O=C(Cc1nc2ccccc2[nH]1)c1ccc(Br)cc1	none
COc1ccccc1NCC(=O)c1ccc(Cl)cc1	CCR6 antag 71, APJ antag 72 | APJ antag conf 110
COc1cc(/C=C/c2ccc3cccc(OC)c3n2)c(O)c([N+](=O)[O-])c1	CCR6 antag 54, APJ antag 44, CXCR6 block 42 | APJ antag conf 74
CC(C)C[C@@H](CN1CCCC1CN1C(=S)NC[C@@H]1Cc1ccccc1)N1C[C@H](Cc2ccc(O)cc2)N(CCc2ccccc2)C1=S (some centres not stated)	none (no result: CCR6 antag, APJ antag, APJ ag)
COc1ccc(OC)c(NC(=O)c2nc(S(=O)(=O)Cc3ccccc3)ncc2Cl)c1	EBI2 block 85, CCR6 antag 84, APJ antag 63, CXCR6 block 59 | APJ antag conf 96 | CXCR6 confirm 69
O=C(NCCc1nc2ccc(Cl)cc2[nH]1)C1CCC(=O)N(Cc2cccc(F)c2)C1 (configuration not stated)	none
COc1cc(CCC(=O)N2CCN(S(=O)(=O)c3ccc(C)c(C)c3)CC2)cc(OC)c1OC	none
COc1cc(/C=C/[N+](=O)[O-])ccc1OC(=O)c1cc2ccccc2oc1=O	APJ antag 46, CXCR6 block 76 | APJ antag conf 91 | CXCR6 confirm 69
CC(C)C(=O)N1CCC2(CC1)Oc1ccc(F)cc1C(=O)C21CC(c2cccnc2)=NO1 (configuration not stated)	none (no result: EBI2 block, CCR6 antag, CXCR6 block)
O=C(Nc1nc2c(F)cc(F)cc2s1)c1ccccn1	EBI2 block 63, CCR6 antag 79, APJ antag 80, CXCR6 block 49 | APJ antag conf 84 | CXCR6 confirm 69
COc1ccc(-n2c(N)c(C(=O)NCc3ccco3)c3nc4ccccc4nc32)cc1	none
CCSC1(SCC)N=C(N)C2(C#N)C(c3ccccc3)NC3=C(CCC3)C12C#N (configuration not stated)	none
O=C(NCC(=O)N(c1cccc(F)c1)C(C(=O)NC1CCCC1)c1ccncc1)c1cccs1 (configuration not stated)	none
COc1cc(/C=C/c2ccc3cccc(OC)c3n2)c(OC(C)=O)c([N+](=O)[O-])c1	CCR6 antag 53, APJ antag 45, CXCR6 block 41 | APJ antag conf 75 | CXCR6 confirm 44
O=[N+]([O-])c1cnc(Sc2ccncn2)s1	CCR6 antag 80, APJ antag 55, CXCR6 block 75 | APJ antag conf 67
CCOc1ccc(/C=C/[N+](=O)[O-])c2ccccc12	APJ ag 16, CXCR6 block 60 (no result: CCR6 antag) | APJ ag confirm inactive | CXCR6 confirm 52
COc1cc(/C=C(\C#N)c2nc(-c3cc4ccccc4oc3=O)cs2)ccc1O	CCR6 antag 60, APJ antag 53, CXCR6 block 49 | APJ antag conf 76 | CXCR6 confirm 49
CC1(C)CC(=O)C2=C(C1)OC1=C(C(=O)CC(C)(C)C1)C2c1ccc(O)cc1O	CCR6 antag 93, APJ antag 52, CXCR6 block 66 | APJ antag conf 105 | CXCR6 confirm 88
C/C(=N\NC(=O)Cn1c(-c2ccccn2)nc2ccccc21)c1ccccc1	CCR6 antag 60, APJ antag 47, CXCR6 block 46 | APJ antag conf 72 | CXCR6 confirm 47
CCOC(=O)c1c(C)oc(NC(=O)CCl)c1C(=O)OCC	none
COc1ccccc1-c1nnc(SCC(=O)Nc2ccc(N3CCOCC3)cc2)n1C	none
COc1ccccc1C(=O)N=Nc1c(O)[nH]c2ccc([N+](=O)[O-])cc12	none (no result: APJ antag, APJ ag)
COC(=O)CSc1[nH]c2ccc(Br)cc2c1[N+](=O)[O-]	CCR6 antag 61, APJ antag 41, CXCR6 block 41 | APJ antag conf 55 | CXCR6 confirm 46
O=C(CNc1ccc(F)cc1)c1ccccc1	CCR6 antag 80.2, APJ antag 75.6, CXCR6 block 53.3 | APJ antag conf 110.5
NC(=O)c1ccsc1NC(=O)CS(=O)(=O)c1ccc(F)cc1	none
COc1ccc(C(=O)NC(=S)Nc2cccc(Cl)c2N2CCOCC2)cc1[N+](=O)[O-]	EBI2 block 41.7, APJ antag 81.2 | APJ antag conf 55.4
CCC(=O)N1CCN(c2ccccc2NC(=O)COc2ccccc2Cl)CC1	CCR6 antag 51, APJ antag 52, CXCR6 block 43 | APJ antag conf 61
COc1ccc(C=Cc2ccc3ccccc3n2)c(OC)c1	none (no result: CCR6 antag, APJ antag, APJ ag)
COCCn1c(Cc2cccn2C)nnc1SCC(=O)NCc1ccc2c(c1)OCO2	none
CS(=O)(=O)c1ncc(Cl)c(C(=O)Nc2ccc(OC(F)F)cc2)n1	CCR6 antag 57, APJ antag 44, CXCR6 block 47 | APJ antag conf 72 | CXCR6 confirm 60
COc1ccc(CCN(C)C(=S)Nc2cccc(C)c2)cc1OC	none
Cc1[nH]n(C(N)=S)c(=O)c1N=Nc1ccc(S(=O)(=O)N2CCCC2)cc1	APJ antag 57 | APJ antag conf 80

Bioassay records from PubChem BioAssay.
